# According to ChEMBL document CHEMBL4190227, “Syntheses, toxicities and anti-inflammation of H2S-donors based on non-steroidal anti-inflammatory drugs” (Eur J Med Chem, 2017):
# What was measured:
# [1] = Toxicity in AB zebrafish embryo assessed as percentage of embryos alive at 5 to 10 uM measured at 120 hrs post fertilization by dissecting light microscopic analysis relative to DMF; assay type: organism-based, Danio rerio; conditions: read-out: Activity
# How it was run: (§1)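 Wild-type AB zebrafish embryos, collected within 1 h of lights-on and washed in E3 medium, were exposed one embryo per well in 200 μL test solution, with plates sealed against evaporation. There were 100 embryos per group, split into three replicate groups. Mortality was recorded at 24–168 hpf. DMF vehicle (1:1000) served as control. Results are mean ± SD of three replicates.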
# Danio rerio [2] = species on record: Danio rerio; experiment: Toxicity in AB zebrafish embryo assessed as rate of embryo malformation at 20 uM measured at 96 hrs post fertilization by stereoscopic dissecting light microscopic analysis relative to DMF; assay type: organism-based; conditions: in vivo
# How it was run: (§2)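 AB embryos exposed from 4 hpf through 96 hpf to compound or DMF vehicle (1:1000); malformations scored at 96 hpf under stereoscopic dissecting microscope; 100 embryos per group in three replicates; three independent experiments, mean ± SD.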
# Danio rerio [3] = experiment: Toxicity in AB zebrafish embryo assessed as pericardial edema at 0.5 uM measured at 96 hrs post fertilization by stereoscopic dissecting light microscopic analysis; assay type: organism-based; conditions: in vivo; how it was run: as §2
# [4] = biological target: T1, Nitric oxide synthase, inducible (Mus musculus) (UniProt P29477); experiment: Inhibition of iNOS in mouse RAW264.7 cells assessed as reduction in LPS-induced NO production administered for 24 hrs post LPS induction by Griess method; assay type: cell-based
# T1 sequence (whole entry): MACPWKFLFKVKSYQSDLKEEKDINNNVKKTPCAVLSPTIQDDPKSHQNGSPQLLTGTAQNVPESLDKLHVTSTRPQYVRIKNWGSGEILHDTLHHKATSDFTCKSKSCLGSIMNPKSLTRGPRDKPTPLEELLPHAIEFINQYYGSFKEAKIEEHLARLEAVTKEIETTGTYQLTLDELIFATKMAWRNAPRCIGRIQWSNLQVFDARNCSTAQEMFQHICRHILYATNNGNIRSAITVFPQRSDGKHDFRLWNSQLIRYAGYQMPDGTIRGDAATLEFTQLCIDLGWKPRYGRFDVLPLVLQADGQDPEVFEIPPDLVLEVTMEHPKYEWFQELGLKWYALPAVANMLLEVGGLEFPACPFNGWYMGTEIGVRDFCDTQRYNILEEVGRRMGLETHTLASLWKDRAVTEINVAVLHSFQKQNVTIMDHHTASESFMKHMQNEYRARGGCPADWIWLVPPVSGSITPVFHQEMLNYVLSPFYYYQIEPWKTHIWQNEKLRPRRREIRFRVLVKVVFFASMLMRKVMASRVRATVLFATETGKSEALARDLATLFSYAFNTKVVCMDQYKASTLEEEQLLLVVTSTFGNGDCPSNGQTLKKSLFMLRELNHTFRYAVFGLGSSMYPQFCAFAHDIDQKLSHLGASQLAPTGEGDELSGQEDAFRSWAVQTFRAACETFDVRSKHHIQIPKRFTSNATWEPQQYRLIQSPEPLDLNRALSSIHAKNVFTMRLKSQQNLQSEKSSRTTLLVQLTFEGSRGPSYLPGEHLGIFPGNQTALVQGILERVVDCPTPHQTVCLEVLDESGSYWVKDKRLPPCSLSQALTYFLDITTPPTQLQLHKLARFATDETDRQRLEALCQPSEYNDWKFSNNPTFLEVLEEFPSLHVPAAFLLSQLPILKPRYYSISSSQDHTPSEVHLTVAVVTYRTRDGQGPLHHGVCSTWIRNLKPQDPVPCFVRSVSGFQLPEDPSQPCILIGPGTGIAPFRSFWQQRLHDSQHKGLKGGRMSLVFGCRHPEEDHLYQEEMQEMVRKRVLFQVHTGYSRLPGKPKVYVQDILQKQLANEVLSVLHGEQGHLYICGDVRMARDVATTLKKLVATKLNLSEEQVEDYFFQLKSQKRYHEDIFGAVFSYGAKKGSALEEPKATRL
# How it was run: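 RAW264.7 cells stimulated with LPS 1 μg/mL for 4 h, then compound (10, 50, 100 μM) for 24 h; culture medium reacted with Griess reagents I and II, absorbance 570 nm; nitrite from sodium nitrite standard curve (0–100 μM in medium); four independent experiments, mean ± SD.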
# [5] = (§3) Cytotoxicity against mouse RAW264.7 cells assessed as cell viability at 10 to 100 uM treated for 24 hrs post LPS induction by MTT assay; assay type: cell-based; conditions: RAW264.7 cells, read-out: Activity
# How it was run: (§4)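 Macrophages in high-glucose DMEM + 10% heat-inactivated FBS, 2 mM glutamine, 37 °C, 5% CO2; exposed 24 h to 10, 50, 100 μM with or without LPS 1 μg/mL; MTT added 4 h, formazan dissolved in DMSO, A570, expressed as % of control; four independent experiments.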
# [6] = (§5) Cytotoxicity against mouse RAW264.7 cells assessed as cell viability at 10 to 100 uM treated for 24 hrs in absence of LPS by MTT assay; assay type: cell-based; conditions: RAW264.7 cells, read-out: Activity; how it was run: as §4
# RAW264.7 [7] = experiment: Antiinflammatory activity in mouse RAW264.7 cells assessed as increase in IL10 levels at 100 uM measured after 24 hrs in absence of LPS by ELISA relative to control; assay type: functional
# How it was run: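 Macrophages exposed 24 h to 10, 50, 100 μM without LPS; lysates (RIPA, 12,000×g spin) normalised by BCA to 0.1 mg/mL protein; IL-10 measured by mouse-specific sandwich ELISA kit; four independent experiments, mean ± SD.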
# Danio rerio [8] = species on record: Danio rerio; experiment: Toxicity in AB zebrafish embryo assessed as embryonic spontaneous movement frequencies per minute at 10 uM measured at 24 hrs post fertilization by stereoscopic dissecting light microscopic analysis (reference value: 15.9 /min); assay type: organism-based; conditions: in vivo
# How it was run: (§6)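 AB embryos exposed from 4 to 24 hpf to compound (0.5–20 μM) or DMF vehicle (1:1000); ten embryos per group chosen randomly; spontaneous movement recorded under stereoscopic dissecting microscope, frequency per min counted at 24 hpf; three independent experiments, mean ± SD.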
# RAW264.7 [9] = experiment: Antiinflammatory activity in mouse RAW264.7 cells assessed as increase in LPS-induced IL10 levels at 100 uM incubated for 24 hrs post LPS induction by ELISA relative to control; assay type: functional
# How it was run: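 LPS (1 μg/mL) for 4 h, then compound at 10, 50, 100 μM for 24 h; cells lysed in RIPA, spun 12,000×g 10 min, protein normalised by BCA to 0.1 mg/mL; target (TNF-α, HO-1, IL-10 or COX-2) quantified by sandwich ELISA kit with mouse-specific polyclonal antibodies; four independent experiments.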
# Danio rerio [10] = species on record: Danio rerio; experiment: Toxicity in AB zebrafish embryo assessed as embryonic spontaneous movement frequencies per minute at 5 uM measured at 24 hrs post fertilization by stereoscopic dissecting light microscopic analysis (reference value: 15.9 /min); assay type: organism-based; conditions: in vivo; how it was run: as §6
# RAW264.7 [11] = experiment: as §3; assay type: cell-based; conditions: raw264.7, 24 h, 100 µM; how it was run: as §4
# [12] = Toxicity in AB zebrafish embryo assessed as percentage of embryos alive at 20 uM measured at 120 hrs post fertilization by dissecting light microscopic analysis relative to DMF; assay type: organism-based, Danio rerio; conditions: read-out: Activity; how it was run: as §1
# RAW264.7 [13] = experiment: as §5; assay type: cell-based; conditions: raw264.7, 24 h, 100 µM; how it was run: as §4
SMILES,"survival at 120 h, up to 10 µM [1] [%]",Activity (Danio rerio [2]) [%],Activity (Danio rerio [3]),inhibition [4],"viability at 24 h, up to 100 µM [5] [%]","viability at 24 h, up to 100 µM [6] [%]",fold change (FC) (RAW264.7 [7]),Activity (Danio rerio [8]) [min⁻¹],fold change (FC) (RAW264.7 [9]),Activity (Danio rerio [10]) [min⁻¹],Activity (RAW264.7 [11]),"survival at 120 h, 20 µM [12] [%]",Activity (RAW264.7 [13])
CC(C)Cc1ccc(C(C)C(=O)Oc2ccc(C(N)=S)cc2)cc1 (centres undefined),60,5,Toxic,Dose-dependent effect,70 to 110,70 to 110,–,–,–,–,–,–,–
CC(=O)Nc1ccc(OC(=O)CCCCC2CCSS2)cc1 (centres undefined),–,–,–,Dose-dependent effect,–,–,3,13.5,3,14.1,Non-Toxic,41,Non-Toxic
